Reference: ChEMBL document CHEMBL1145585, “Discovery of novel 4-amino-6-arylaminopyrimidine-5-carbaldehyde oximes as dual inhibitors of EGFR and ErbB-2 protein tyrosine kinases” (Bioorg Med Chem Lett, 2008)

Experiments:
Type in all cases: ADME, organism-based
[1] = Cmax in Sprague-Dawley rat at 10 mg/kg, po; design: dose 10 mg/kg, route oral; details: in vivo
Summary of the method: (§1)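 Sprague–Dawley rats were dosed 2 mg/kg iv in 10% solutol in D5W and 10 mg/kg po in 0.5% hydroxypropyl methylcellulose. Plasma levels were followed to derive the pharmacokinetic parameters.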

[2] = Clearance in Sprague-Dawley rat at 2 mg/kg, iv and 10 mg/kg, po; details: in vivo; summary of the method: as §1
[3] = Volume of distribution at steady state in Sprague-Dawley rat at 2 mg/kg, iv and 10 mg/kg, po; details: in vivo, read-out: Vdss; summary of the method: as §1
[4] = Tmax in Sprague-Dawley rat at 10 mg/kg, po; design: dose 10 mg/kg, route oral; details: in vivo; summary of the method: as §1
[5] = Half life in Sprague-Dawley rat at 10 mg/kg, po; design: dose 10 mg/kg, route oral; details: in vivo; summary of the method: as §1
[6] = AUC in Sprague-Dawley rat at 10 mg/kg, po; design: dose 10 mg/kg, route oral; details: plasma; summary of the method: as §1
[7] = Bioavailability in Sprague-Dawley rat at 2 mg/kg, iv and 10 mg/kg, po; details: in vivo; summary of the method: as §1

Cmax [1]: 5.7 µM
clearance [2]: 3.56 mL/min/kg
Vd [3]: 0.17 L/kg
Tmax [4]: 0.63 h
half-life [5]: 8.4 h
AUC [6]: 19.3 µM·h
bioavailability [7]: 15%
Compound: CO/N=C/c1c(N)ncnc1Nc1ccc(OCc2ccccc2)c(Cl)c1
